Data from publication PMC5435566 (Nature chemical biology, 2017).

Assays:
[1] = system: human LMPTP-A mutants (Y49, Y131, Y132); assay: Inhibition of LMPTP-A mutants, OMFP substrate; type: biochemical; settings: 0.4 mM OMFP, versus wild-type LMPTP-A
How it was run: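 Wild-type and mutant human LMPTP-A were assayed with 0.4 mM OMFP in 50 mM Bis-Tris pH 6.0, 1 mM DTT, 0.01% Triton X-100 at 37°C across test-compound concentrations. OMFP hydrolysis was monitored continuously by fluorescence (ex 485/em 525 nm) and reported as % activity, from 3 independent experiments.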

Solubility = type: physicochemical
human LMPTP-A = biological target: T1, human LMPTP-A (Homo sapiens, UniProt P24666); assay: Isothermal titration calorimetry; type: binding
T1 sequence (P24666 1-158): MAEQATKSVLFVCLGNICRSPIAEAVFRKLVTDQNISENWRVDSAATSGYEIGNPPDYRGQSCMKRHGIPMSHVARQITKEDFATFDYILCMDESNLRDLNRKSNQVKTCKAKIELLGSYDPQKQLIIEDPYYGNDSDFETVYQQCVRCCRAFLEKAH
How it was run: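 ITC was run at 23°C: 2 μl injections of 0.5 mM test compound into 50 μM human LMPTP-A, with or without 200 μM sodium orthovanadate to form the cysteine adduct. Tris runs used 10 mM Tris pH 7.5, 75 mM NaCl, 0.5 mM β-mercaptoethanol, 5% DMSO; parallel runs used phosphate buffer. Kd, ΔH and −TΔS were derived from the titrations.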

[2] = system: insulin receptor (IR) tyrosine phosphorylation in HepG2 hepatocytes; assay: IR phosphorylation in HepG2 cells; type: cell-based, human; settings: 10 μM compound overnight, 10 nM insulin 5 min
How it was run: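 HepG2 cells were grown in MEM with 10% FBS and pen/strep and confirmed mycoplasma-free. Cells were treated overnight with 10 μM test compound or DMSO in 0.1% FBS medium, then stimulated with 10 nM bovine insulin for 5 min at 37°C. Read-outs were anti-IRβ immunoprecipitation with pY1162/Y1163 Western blot (2 experiments) and pIRβ Y1150/Y1151 sandwich ELISA (5 experiments).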

SMILES	inhibition of LMPTP-A mutated at Y49 and Y132 [1]	inhibition of LMPTP-A mutated at Y131 alone or in combination with Y49 and Y132 [1]	solubility (Solubility)	Kd (human LMPTP-A; Tris buffer, no vanadate) [µM]	Kd (human LMPTP-A; phosphate buffer) [µM]	−TΔS (human LMPTP-A; Tris buffer, no vanadate) [kcal/mol]	−TΔS (human LMPTP-A; phosphate buffer) [kcal/mol]	HepG2 IR phosphorylation after insulin stimulation [2]
N#Cc1ccccc1-c1cc(NCCCN2CCCCC2)c2ccccc2n1 [Compd. 18]	substantially reduced	completely abolished	highly soluble	8 ± 2	10 ± 2	-6.4 ± 0.3	-5.6 ± 0.3	
c1ccc(-c2cc(SCCCN3CCCCC3)c3ccccc3n2)cc1 [Compd. 28]								had no effect
